Series [1] relates to Mycobacterium tuberculosis. Put plainly: Antibacterial activity against Mycobacterium tuberculosis H37Rv ATCC 27294 assessed as growth inhibition after 28 days by agar dilution method. It is filed as functional. As to conditions: H37Rv ATCC 27294, 672 h. The method in brief:
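Two-fold serial dilutions incorporated into Middlebrook 7H11 agar with OADC, final 50 to 0.78 µg/mL. Inoculum of 1 mg/mL (wet weight) in 0.05% Tween 80 saline, diluted 10⁻² to ~10⁷ cfu/mL. 5 µL spotted per tube, incubated at 37 °C for 28 days. MIC is the lowest concentration giving complete growth inhibition.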

In series [2] the target is T1, Pantothenate synthetase (Mycobacterium tuberculosis) (UniProt P9WIL5).
T1 sequence (whole entry): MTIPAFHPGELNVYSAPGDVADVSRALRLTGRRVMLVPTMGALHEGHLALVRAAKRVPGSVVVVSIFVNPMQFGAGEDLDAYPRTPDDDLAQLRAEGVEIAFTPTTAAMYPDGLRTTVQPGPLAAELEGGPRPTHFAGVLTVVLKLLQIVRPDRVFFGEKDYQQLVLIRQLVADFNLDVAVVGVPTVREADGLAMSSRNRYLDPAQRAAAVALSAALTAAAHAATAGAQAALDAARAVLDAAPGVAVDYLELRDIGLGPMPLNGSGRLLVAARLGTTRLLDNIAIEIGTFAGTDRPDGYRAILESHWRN
The series can be described thus: Inhibition of Mycobacterium tuberculosis pantothenate synthetase cloned in Escherichia coli BL21 (DE3) using ATP, beta-alanine, pantoic acid as substrate assessed as NAD+ production at 100 uM measured every 12 secs for 120 secs by spectrophotometric analysis relative to control. The method in brief: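 Coupled assay linking AMP from β-alanine plus pantoate condensation to NADH oxidation via myokinase, pyruvate kinase and lactate dehydrogenase. Mix held NADH, pantoic acid, β-alanine, ATP, phosphoenolpyruvate and MgCl₂ in buffer; compound (100 µM) added; reaction started with PS. A340 read every 12 s for 120 s. % inhibition = 100 × (1 − (compound rate − background)/(full rate − background)).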

The target in series [3] is T2, Pantothenate synthetase (Mycobacterium tuberculosis, UniProt P9WIL5).
T2 sequence (P9WIL5 whole entry): T1 sequence (whole entry)
Put plainly: Inhibition of Mycobacterium tuberculosis pantothenate synthetase cloned in Escherichia coli BL21 (DE3) using ATP, beta-alanine, pantoic acid as substrate assessed as NAD+ production measured every 12 secs for 120 secs by spectrophotometric analysis. The method in brief: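 Same AMP-coupled NADH/A340 PS assay (NADH, pantoic acid, β-alanine, ATP, PEP, MgCl₂, myokinase, pyruvate kinase, LDH; reaction started with enzyme; read every 12 s for 120 s). IC₅₀ determined for compounds exceeding 60% inhibition at 100 µM, using rate-based % inhibition corrected for background.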

The nature of series [4]: Cytotoxicity against mouse RAW264.7 cells assessed as inhibition of cell viability at 50 uM after 72 hrs by MTT assay relative to control. It is filed as cell-based. As to conditions: read-out: INH. The method in brief: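 RAW 264.7 mouse macrophage cells exposed to compound at 50 µM for 72 h. Viability assessed by cellular conversion of MTT to formazan.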
For orientation: Tetrazolium dyes change colour on reduction, which living cells bring about.

Series [5] has as its target T2, Pantothenate synthetase. Put plainly: Binding affinity to Mycobacterium tuberculosis pantothenate synthetase.

Values after ≈ are worked out from the molar mass of the structure shown.

The term MIC denotes the lowest concentration found to suppress growth. Broadly, the inhibition is the change of the read-out against control, counted positive when it falls. The IC50 is the midpoint of a concentration-inhibition curve. Take `O=C(Nc1ccc([N+](=O)[O-])cc1)N1CCc2c(c(-c3ccccc3)nn2C(=O)c2ccccc2)C1`: in series [1], the MIC is 26.7 µM (≈ 12.5 µg/mL). For the same molecule, in series [2], the inhibition came out at 95.7%. For the same molecule, in series [3], the IC50 amounted to 21.8 µM. Also, the cytotoxicity at 72 h, 50 µM in series [4] came to 0%.
One may read the Kd as the equilibrium constant for the complex coming apart. `Cc1ccc2c(c1)C=C(C(=O)NS(=O)(=O)c1cc3ccccc3o1)C2CC(=O)O` (stereo not drawn) gave a Kd in series [5] of 1.8 µM.
As for `CC(=O)c1ccc(S(=O)(=O)N2CCc3c(c(-c4ccccc4)nn3C(=O)c3ccccc3)C2)cc1`, in series [1], the MIC worked out at 51.5 µM (≈ 25 µg/mL). In addition, the inhibition in series [2] was found to be 78.5%. Further, the 50% inhibitory concentration (IC50) in series [3] is 39.1 µM. Also, the cytotoxicity at 72 h, 50 µM in series [4] was found to be 5.3%.
Taken in the same sequence, the figures for `O=C(c1ccccc1)n1nc(-c2ccccc2)c2c1CCN(S(=O)(=O)c1ccc(F)cc1)C2` were 54.2 µM (≈ 25 µg/mL), 77%, 38.6 µM and 0%.

These data come from ChEMBL document CHEMBL2434961, “Development of 3-phenyl-4,5,6,7-tetrahydro-1H-pyrazolo[4,3-c]pyridine derivatives as novel Mycobacterium tuberculosis pantothenate synthetase inhibitors” (Eur J Med Chem, 2013).
